From ChEMBL document CHEMBL1629494, “New amino acid esters of salicylanilides active against MDR-TB and other microbes” (Eur J Med Chem, 2010)
pIC50: −log10 of the molar value. Values after ≈ are worked out from the molar mass of the structure shown.

What was measured:
[1] = system: Mycobacterium avium; test: Antimycobacterial activity against Mycobacterium avium; format: functional
[2] = system: Staphylococcus epidermidis; test: Antibacterial activity against Staphylococcus epidermidis H6966/08 after 48 hrs by broth microdilution method; format: functional; details: H6966/08, 48 h
Outline: (§1)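 Broth microdilution following […], with twofold compound dilutions in Mueller-Hinton bouillon. Incubated 24 and 48 h at 35 °C in the dark in a humid atmosphere. MIC (IC80) was taken as ≥80% growth reduction versus control, read visually and photometrically.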

[3] = system: Mycobacterium avium; test: Antimycobacterial activity against multidrug-resistant Mycobacterium avium 330/88 after 14 days by micromethod; format: functional; details: 330/88, 336 h
Outline: (§2)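 Micromethod in Sula semisynthetic medium, with compounds added as DMSO solutions at 1000, 500, 250, 125, 62, 32, 16, 8, 4, 2, 1, 0.5, 0.25. Inoculum dilutions: H37Rv 10^-3; M. avium 330/88 10^-5; M. kansasii 235/80 10^-4; M. kansasii 6509/96 10^-5. Incubated at 37 °C, read at 14 and 21 days, and at 7 days for M. kansasii. MIC was the lowest concentration inhibiting growth.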

[4] = system: Enterococcus sp.; test: Antibacterial activity against Enterococcus sp. J14365/08 after 24 hrs by broth microdilution method; format: functional; details: J14365/08, 24 h; outline: as §1
[5] = system: Klebsiella pneumoniae; test: Antibacterial activity against Klebsiella pneumoniae D11750/08 after 48 hrs by broth microdilution method; format: functional; details: D11750/08, 48 h; outline: as §1
[6] = system: Staphylococcus aureus; test: Antibacterial activity against Staphylococcus aureus CCM 4516/08 after 24 hrs by broth microdilution method; format: functional; details: CCM 4516/08, 24 h; outline: as §1
[7] = system: Trichophyton mentagrophytes; test: Antifungal activity against Trichophyton mentagrophytes after 24 hrs by broth microdilution method; format: functional
[8] = system: Escherichia coli; test: Antibacterial activity against Escherichia coli CCM 4517 after 48 hrs by broth microdilution method; format: functional; details: CCM 4517, 48 h; outline: as §1
[9] = system: Nakaseomyces glabratus; test: Antifungal activity against Candida glabrata 20/I after 48 hrs by broth microdilution method; format: functional
[10] = system: Candida tropicalis; test: Antifungal activity against Candida tropicalis 156 after 24 hrs by broth microdilution method; format: functional; details: Candida tropicalis, 156, 24 h
[11] = system: Enterococcus sp.; test: Antibacterial activity against Enterococcus sp. J14365/08 after 48 hrs by broth microdilution method; format: functional; details: J14365/08, 48 h; outline: as §1
[12] = system: Pichia kudriavzevii; test: Antifungal activity against Candida krusei E28 after 48 hrs by broth microdilution method; format: functional; details: E28, 48 h
[13] = system: Candida albicans; test: Antifungal activity against Candida albicans ATCC 44859 after 48 hrs by broth microdilution method; format: functional; details: ATCC 44859, 48 h
[14] = system: Aspergillus fumigatus; test: Antifungal activity against Aspergillus fumigatus 231 after 48 hrs by broth microdilution method; format: functional; details: Aspergillus fumigatus, 231, 48 h
[15] = system: Trichophyton mentagrophytes; test: Antifungal activity against Trichophyton mentagrophytes after 48 hrs by broth microdilution method; format: functional
[16] = system: Mycobacterium kansasii; test: Antimycobacterial activity against Mycobacterium kansasii 6509/96 after 21 days by micromethod; format: functional; details: 6509/96, 504 h; outline: as §2
[17] = system: Lichtheimia corymbifera; test: Antifungal activity against Absidia corymbifera 272 after 48 hrs by broth microdilution method; format: functional; details: Lichtheimia corymbifera, 272, 48 h
[18] = system: Candida albicans; test: Antifungal activity against Candida albicans ATCC 44859 after 24 hrs by broth microdilution method; format: functional; details: ATCC 44859, 24 h
[19] = system: Mycobacterium avium; test: Antimycobacterial activity against multidrug-resistant Mycobacterium avium 330/88 after 21 days by micromethod; format: functional; details: 330/88, 504 h; outline: as §2
[20] = system: Mycobacterium tuberculosis; test: Antimycobacterial activity against Mycobacterium tuberculosis H37Rv 331/88 after 21 days by micromethod; format: functional; details: H37Rv 331/88, 504 h; outline: as §2
[21] = system: Pichia kudriavzevii; test: Antifungal activity against Candida krusei E28 after 24 hrs by broth microdilution method; format: functional; details: E28, 24 h
[22] = system: Staphylococcus aureus; test: Antibacterial activity against methicillin-resistant Staphylococcus aureus H5996/08 after 48 hrs by broth microdilution method; format: functional; details: H5996/08, 48 h; outline: as §1
[23] = system: Trichosporon beigelii; test: Antifungal activity against Trichosporon beigelii 1188 after 48 hrs by broth microdilution method; format: functional; details: Trichosporon beigelii, 1188, 48 h
[24] = system: Mycobacterium tuberculosis; test: Antimycobacterial activity against Mycobacterium tuberculosis H37Rv 331/88 after 14 days by micromethod; format: functional; details: H37Rv 331/88, 336 h; outline: as §2
[25] = system: Mycobacterium kansasii; test: Antimycobacterial activity against Mycobacterium kansasii 235/80 after 14 days by micromethod; format: functional; details: 235/80, 336 h; outline: as §2
[26] = system: Mycobacterium kansasii; test: Antimycobacterial activity against Mycobacterium kansasii 235/80 after 21 days by micromethod; format: functional; details: 235/80, 504 h; outline: as §2
[27] = system: Staphylococcus epidermidis; test: Antibacterial activity against Staphylococcus epidermidis H6966/08 after 24 hrs by broth microdilution method; format: functional; details: H6966/08, 24 h; outline: as §1
[28] = system: Klebsiella pneumoniae; test: Antibacterial activity against Klebsiella pneumoniae D11750/08 after 24 hrs by broth microdilution method; format: functional; details: D11750/08, 24 h; outline: as §1
[29] = system: Lichtheimia corymbifera; test: Antifungal activity against Absidia corymbifera 272 after 24 hrs by broth microdilution method; format: functional; details: Lichtheimia corymbifera, 272, 24 h
[30] = system: Mycobacterium kansasii; test: Antimycobacterial activity against Mycobacterium kansasii 6509/96 after 14 days by micromethod; format: functional; details: 6509/96, 336 h; outline: as §2
[31] = system: Nakaseomyces glabratus; test: Antifungal activity against Candida glabrata 20/I after 24 hrs by broth microdilution method; format: functional
[32] = system: Candida tropicalis; test: Antifungal activity against Candida tropicalis 156 after 48 hrs by broth microdilution method; format: functional; details: Candida tropicalis, 156, 48 h
[33] = system: Trichosporon beigelii; test: Antifungal activity against Trichosporon beigelii 1188 after 24 hrs by broth microdilution method; format: functional; details: Trichosporon beigelii, 1188, 24 h
[34] = system: Staphylococcus aureus; test: Antibacterial activity against Staphylococcus aureus CCM 4516/08 after 48 hrs by broth microdilution method; format: functional; details: CCM 4516/08, 48 h; outline: as §1
[35] = system: Escherichia coli; test: Antibacterial activity against Escherichia coli CCM 4517 after 24 hrs by broth microdilution method; format: functional; details: CCM 4517, 24 h; outline: as §1
[36] = system: Aspergillus fumigatus; test: Antifungal activity against Aspergillus fumigatus 231 after 24 hrs by broth microdilution method; format: functional; details: Aspergillus fumigatus, 231, 24 h
[37] = system: Mycobacterium kansasii; test: Antimycobacterial activity against Mycobacterium kansasii 235/80 after 7 days by micromethod; format: functional; details: 235/80, 168 h; outline: as §2
[38] = system: Staphylococcus aureus; test: Antibacterial activity against methicillin-resistant Staphylococcus aureus H5996/08 after 24 hrs by broth microdilution method; format: functional; details: H5996/08, 24 h; outline: as §1
[39] = system: Mycobacterium kansasii; test: Antimycobacterial activity against Mycobacterium kansasii; format: functional
[40] = system: Mycobacterium kansasii; test: Antimycobacterial activity against Mycobacterium kansasii 6509/96 after 7 days by micromethod; format: functional; details: 6509/96, 168 h; outline: as §2
[41] = system: Mycobacterium tuberculosis; test: Antimycobacterial activity against drug-sensitive Mycobacterium tuberculosis; format: functional
[42] = Lipophilicity, log P of the compound; format: physicochemical; details: octanol/water
[43] = Selectivity index, ratio of IC50 for human PBMC to MIC for Mycobacterium tuberculosis H37Rv 331/88 after 14 days; format: functional
Outline: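 SI = PBMC IC50 (MTT cytotoxicity) divided by the MIC against the named M. tuberculosis strain. MIC taken after 14 days of incubation at 37 °C by the micromethod.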

[44] = system: PBMC; test: Cytotoxicity against human PBMC after 24 hrs by MTT assay; format: cell-based
Outline: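 Human peripheral blood mononuclear cells in RPMI-1640 with 10% fetal calf serum, 2 mM L-glutamine and gentamicin, 37 °C, 5% CO2. Seeded at 1.5–2.0 × 10⁵ cells/well. After 24 h, treated overnight in serum-free medium. Viability by MTT (2 mg/mL, 4 h); formazan dissolved in DMSO; OD540 minus OD620. Cytotoxicity % = [1 − OD treated/OD control] × 100; IC50 from dose-response curves. Four parallels, two independent experiments.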

CC(=O)N[C@@H](Cc1ccccc1)C(=O)Oc1cc(Cl)ccc1C(=O)Nc1ccc(C(F)(F)F)cc1
MIC [1]: 1 µM (≈ 0.505 µg/mL)
MIC [2]: > 125 µM
MIC [3]: 16 µM (≈ 8.08 µg/mL)
MIC [4]: 125 µM (≈ 63.1 µg/mL)
MIC [5]: > 125 µM
MIC [6]: 125 µM (≈ 63.1 µg/mL)
MIC [7]: 125 µM (≈ 63.1 µg/mL)
MIC [8]: > 125 µM
MIC [9]: > 125 µM
MIC [10]: > 125 µM
MIC [11]: > 125 µM
MIC [12]: > 125 µM
MIC [13]: > 125 µM
MIC [14]: > 125 µM
MIC [15]: > 125 µM
MIC [16]: 8 µM (≈ 4.04 µg/mL)
MIC [17]: > 125 µM
MIC [18]: > 125 µM
MIC [19]: 32 µM (≈ 16.2 µg/mL)
MIC [20]: 16 µM (≈ 8.08 µg/mL)
MIC [21]: 62.5 µM (≈ 31.6 µg/mL)
MIC [22]: > 125 µM
MIC [23]: > 125 µM
MIC [24]: 8 µM (≈ 4.04 µg/mL)
MIC [25]: 4 µM (≈ 2.02 µg/mL)
MIC [26]: 4 µM (≈ 2.02 µg/mL)
MIC [27]: 125 µM (≈ 63.1 µg/mL)
MIC [28]: > 125 µM
MIC [29]: 62.5 µM (≈ 31.6 µg/mL)
MIC [30]: 8 µM (≈ 4.04 µg/mL)
MIC [31]: > 125 µM
MIC [32]: > 125 µM
MIC [33]: 125 µM (≈ 63.1 µg/mL)
MIC [34]: > 125 µM
MIC [35]: > 125 µM
MIC [36]: 62.5 µM (≈ 31.6 µg/mL)
MIC [37]: 4 µM (≈ 2.02 µg/mL)
MIC [38]: 125 µM (≈ 63.1 µg/mL)
MIC [39]: 1 µM (≈ 0.505 µg/mL)
MIC [40]: 4 µM (≈ 2.02 µg/mL)
MIC [41]: 1 µM (≈ 0.505 µg/mL)

CC(=O)N[C@@H](Cc1ccccc1)C(=O)Oc1ccc(Br)cc1C(=O)Nc1ccc(C(F)(F)F)cc1
MIC [1]: 1 µM (≈ 0.549 µg/mL)
MIC [2]: 62.5 µM (≈ 34.3 µg/mL)
MIC [3]: 4 µM (≈ 2.2 µg/mL)
MIC [4]: 15.6 µM (≈ 8.58 µg/mL)
MIC [5]: > 500 µM
MIC [6]: 3.9 µM (≈ 2.14 µg/mL)
MIC [7]: 3.9 µM (≈ 2.14 µg/mL)
MIC [8]: 500 µM (≈ 275 µg/mL)
MIC [9]: 500 µM (≈ 275 µg/mL)
MIC [10]: 125 µM (≈ 68.7 µg/mL)
MIC [11]: 125 µM (≈ 68.7 µg/mL)
logP [42]: 5.19
MIC [12]: 125 µM (≈ 68.7 µg/mL)
MIC [13]: 500 µM (≈ 275 µg/mL)
MIC [14]: 31.2 µM (≈ 17.2 µg/mL)
MIC [15]: 7.81 µM (≈ 4.29 µg/mL)
MIC [16]: 2 µM (≈ 1.1 µg/mL)
MIC [17]: 15.6 µM (≈ 8.58 µg/mL)
MIC [18]: 31.2 µM (≈ 17.2 µg/mL)
MIC [19]: 4 µM (≈ 2.2 µg/mL)
MIC [20]: 0.5 µM (≈ 0.275 µg/mL)
MIC [21]: 15.6 µM (≈ 8.58 µg/mL)
MIC [22]: 125 µM (≈ 68.7 µg/mL)
MIC [23]: 31.2 µM (≈ 17.2 µg/mL)
MIC [24]: 0.25 µM (≈ 0.137 µg/mL)
MIC [25]: 2 µM (≈ 1.1 µg/mL)
MIC [26]: 2 µM (≈ 1.1 µg/mL)
MIC [27]: 15.6 µM (≈ 8.58 µg/mL)
Selectivity Index [43]: 194.8
MIC [28]: > 500 µM
MIC [29]: 7.81 µM (≈ 4.29 µg/mL)
MIC [30]: 2 µM (≈ 1.1 µg/mL)
MIC [31]: 125 µM (≈ 68.7 µg/mL)
MIC [32]: 250 µM (≈ 137 µg/mL)
MIC [33]: 15.6 µM (≈ 8.58 µg/mL)
MIC [34]: 31.2 µM (≈ 17.2 µg/mL)
MIC [35]: 250 µM (≈ 137 µg/mL)
MIC [36]: 15.6 µM (≈ 8.58 µg/mL)
MIC [37]: 0.5 µM (≈ 0.275 µg/mL)
pIC50 [44]: 4.31
MIC [38]: 7.81 µM (≈ 4.29 µg/mL)
MIC [39]: 1 µM (≈ 0.549 µg/mL)
MIC [40]: 1 µM (≈ 0.549 µg/mL)
MIC [41]: 1 µM (≈ 0.549 µg/mL)
